Test results: article PMC4322771 (Biopolymers, 2008)
Ends that are not written are not given here.

Columns and labels:
[1] = system: Gal4(1–148)+KBP 2.20-mediated transcription; assay: Competitive inhibition, firefly luciferase reporter assay in HeLa cells; assay type: cell-based; settings: 0 → 20 μM, activity measured 40 h after compound addition
[2] = target: murine CBP KIX domain (CBP(586–672)) (Mus musculus, UniProt P45481); assay: Fluorescence polarization binding to CBP KIX domain
Procedure, shortened: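 Test compounds carried a fluorescein label at the amino terminus and were held at a constant concentration. Each was incubated at 25°C with increasing concentrations of exogenously expressed murine CBP KIX domain (residues 586–672). Fluorescence polarization was read at each protein concentration. Dissociation constants were obtained by Levenberg-Marquardt least-squares fitting of the binding data.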

murine CBP KIX domain (CBP(586–672)), sequence (P45481 586-672): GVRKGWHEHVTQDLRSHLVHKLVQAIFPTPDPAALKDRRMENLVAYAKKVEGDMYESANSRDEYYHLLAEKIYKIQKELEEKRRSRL

Row | Substance | Inhibitory activity on KBP 2.20-mediated transcription (in words) [1] | Fold lower dissociation constant for the KIX domain relative to KBP 1.66 [2]
1 | SRAVRELLFGS | no impact | 
2 | SWAVYELLFGS-NH2 (C-terminus assumed) [KBP 2.20] | little or no inhibitory activity | ~ 3 fold
